# Screens (PubChem)
# Only some compounds are listed: those with a hit (about 3.7% of all), similar ones and a draw of the others.
# OX1R antag-1: antagonists of human orexin 1 receptor (OX1R) | O43613 | OX1R-expressing cells, FRET antagonist read-out | hit rate 1.8% among 330,000 | inhibition, % at 6.6 µM; in the data active = inhibition mostly above about 38%, no sharp cut-off; inactive = mostly below about 40%;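 note: 0% = agonist challenge alone and 100% = reference antagonist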
# EP2 mod: modulators of human EP2 prostaglandin E2 receptor. P43116. hit rate 0.83% among 260,000. AID 940. induction, % at 25 µM. EP2-expressing cells, cAMP HTRF FRET, PGE2 co-stimulation;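 active = compounds whose cAMP rise, as percent of the full-agonist control response, exceeds 60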;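 note: rat C6 glioma line stably carrying human EP2 under a CMV promoter; the protocol text gives 20 µM as final concentration; 100% = response of wells given 1 µM PGE2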
# Target sequence (P43116 whole entry, looked up): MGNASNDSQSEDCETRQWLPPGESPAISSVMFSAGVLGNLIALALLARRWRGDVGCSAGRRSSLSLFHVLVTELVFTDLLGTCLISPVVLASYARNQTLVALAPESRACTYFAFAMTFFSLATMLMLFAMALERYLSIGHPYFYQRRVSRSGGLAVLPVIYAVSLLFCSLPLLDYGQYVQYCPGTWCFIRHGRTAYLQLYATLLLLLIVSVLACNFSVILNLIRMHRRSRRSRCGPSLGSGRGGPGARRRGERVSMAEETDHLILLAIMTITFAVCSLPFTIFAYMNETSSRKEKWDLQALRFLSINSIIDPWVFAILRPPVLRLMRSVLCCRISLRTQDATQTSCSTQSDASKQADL
# OX1R antag-2: blocks the human orexin 1 receptor. O43613. CHO/OX1R cells, Fluo-8 calcium fluorescence, orexin A. inhibition, % at 5 µM. hit rate 0.43% among 330,000. AID 434989;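 active = inhibition above its plate's threshold, mean inhibition of all tested compounds on the plate plus 3 SD, cut at about 37% in these data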;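 note: 0% = orexin A challenge wells and 100% = SB-334867-A antagonist wells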
# CHO parental Ca: counter-screen: ATP calcium response change in parental CHO cells. AID 463079. parental CHO-K1, ATP-induced calcium, Fluo-8 fluorescence. inhibition, % at 5.6 µM. hit rate 0.63% among 330,000;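 active = inhibition above that plate's mean sample inhibition plus 3 SD, cut at about 26% in these data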;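 note: 0% = ATP-challenged DMSO wells and 100% = DMSO wells without ATP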
#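 Measured by: calcium-sensitive Fluo-8 fluorescence / Test system: CHO parental line / Controls: ATP-challenged DMSO wells low, unchallenged DMSO wells high / Measure: % inhibition / Compound: single nominal dose of 5.6 µM per compound / Replicates: single well per compound, no replicates / Reagent: ATP as calcium-mobilizing challenge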
# GPR7 antagonist: blocks human GPR7 receptor signaling; GPR7-expressing cells, fluorescence antagonist assay; AID 1861; hit rate 1.1% among 290,000; inhibition, % at 4.4 µM; in the data active = inhibition above about 16%, passing the limit was not always enough;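 note: cells stimulated with the agonist NPW; 0% = agonist with vehicle and 100% = vehicle without agonist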
# Target sequence (P48145 whole entry, looked up): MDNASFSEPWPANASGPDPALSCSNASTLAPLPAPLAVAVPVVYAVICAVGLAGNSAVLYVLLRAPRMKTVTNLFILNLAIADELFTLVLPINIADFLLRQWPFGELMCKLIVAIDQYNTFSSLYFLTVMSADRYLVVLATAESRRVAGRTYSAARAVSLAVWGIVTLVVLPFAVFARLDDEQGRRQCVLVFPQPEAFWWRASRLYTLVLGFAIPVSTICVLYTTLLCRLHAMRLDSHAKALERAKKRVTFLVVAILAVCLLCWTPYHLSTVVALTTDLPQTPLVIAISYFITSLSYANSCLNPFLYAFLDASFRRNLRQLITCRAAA
# PGE2 EP2 inh: EP2 receptor (human) inhibition. C6 glioma cells expressing human EP2, cAMP TR-FRET; cells stimulated with saturating PGE2. hit rate 0.52% among 260,000. inhibition, % at 25 µM;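 active = percent inhibition above 40 after rounding to a whole number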;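 note: rat C6 glioma host cells with rolipram phosphodiesterase inhibitor present; the protocol text gives 20 µM as final concentration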
# EP2 confirm: EP2 receptor cAMP induction, counter-screens negative; shares compounds with EP2 mod; C6 glioma EP2 cells, cAMP HTRF induction; plus low (about EC15) PGE2 agonist; calls only at 20 µM (by protocol); hit rate 47% among 1,300;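 active = cAMP induction above 50% in the main assay while under 30% in all four parallel counter assays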;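 note: rat C6 glioma cells stably expressing human EP2 receptor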
# GPR7 antag conf: human GPR7 antagonism, confirmation assay | shares compounds with GPR7 antagonist | AID 1952 | hit rate 52% among 2,400 | inhibition, % at 4.4 µM | GPR7-expressing cells, calcium fluorescence antagonist mode; in the data active = inhibition above about 24%;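 note: stimulated with the GPR7 agonist NPW; 0% = agonist plus vehicle and 100% = vehicle alone without agonist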
# MCHR1 antag: MCHR1 (human) antagonism in GPR7 counter-screen; MCHR1-expressing cells, fluorescence antagonist assay; hit rate 62% among 2,400; AID 2148; shares compounds with GPR7 antagonist; inhibition, % at 4.4 µM; in the data active = inhibition above about 22%;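 note: 0% = vehicle with agonist and 100% = vehicle without agonist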
# Numbers without * were called inactive; i = inactive; nt = no result shown; + = active, no number; ! = a repeat was not active.
SMILES,OX1R antag-1,EP2 mod,OX1R antag-2,CHO parental Ca,GPR7 antagonist,PGE2 EP2 inh,others
COc1ccc(-[n+]2c(-c3ccccc3)cc(-c3ccccc3)cc2-c2ccccc2)cc1,25,nt,1,22,nt,nt,
O=C1OCc2cc(N=Nc3c(O)[nH]c(=O)[nH]c3=O)ccc21,42*,15,-1,-7,-6,1,
CN(N=O)c1ccc(O)c(O)c1,nt,83*,nt,nt,nt,10,EP2 confirm=i
Cc1ccc2ccccc2c1NC(=O)CNC1CCCCC1,9,18,-30,-12,8,7,
Clc1ccc(COC(Cn2ccnc2)c2ccc(Cl)cc2Cl)c(Cl)c1 (centres undefined),25*!,3,39*!,43*!,13,11,
Cc1ccc(NP(=O)(Oc2ccccc2F)Oc2ccccc2F)cc1C,14,71*,-26,-5,-2,4,EP2 confirm=i
CC[n+]1c(/C=C/C=C/c2ccc(N(C)C)cc2)sc2ccccc21,75*,-155,42,33*,4,115*,
O=c1c2ccccc2nc(N2CCCC2)n1-c1ccc(Cl)cc1,23,68*,-25,-31,-8,9,EP2 confirm=+
CCOC(=O)C1CCCN(c2ccc([N+](=O)[O-])c3nonc23)C1 (centres undefined),nt,16,nt,nt,45*,5,GPR7 antag conf=42*;MCHR1 antag=68*
Cc1ccc(OCC(=O)N2CCN(Cc3ccc([N+](=O)[O-])cc3)CC2)cc1,10,-15,-9,5,21*,8,GPR7 antag conf=28*;MCHR1 antag=36*
C[C@]12CCC3C(CC[C@H]4C[C@@H](Cl)CC[C@]34C)C1CCC2=O (some centres undefined),nt,64*,nt,nt,nt,12,EP2 confirm=+
C=CCn1c(O)c(N=Nc2c(C)n(C)n(-c3ccccc3)c2=O)c(=O)[nH]c1=S,58,7,-8,-6,12,9,
CC(C)n1c(O)c(C2c3cc(Cl)ccc3Oc3[nH]c(=O)n(C(C)C)c(=O)c32)c(=O)[nH]c1=O (centres undefined),nt,-32,nt,nt,-9,21,
CC(C)(C)C(=O)Nc1ccc(S(=O)(=O)N2CC3CC(C2)c2cccc(=O)n2C3)cc1 (centres undefined),6,nt,-18,-8,-13,nt,
CCC(=O)c1cn(Cc2ccc(C#N)cc2)c2ccccc12,15,-39,-13,-5,27*,4,GPR7 antag conf=14;MCHR1 antag=15
O=C(O)c1ccccc1-c1c2cc(Br)c(=O)cc-2oc2[c]([Hg])c(O)c(Br)cc12,nt,-42,nt,nt,nt,37,
Cc1nn(C2CCOC(C)(C)C2)c2c1C(c1ccc(OC(C)C)cc1)SCC(=O)N2 (centres undefined),11,-12,-30,-15,-1,2,
Cc1cc(OCC(=O)OC(C)C)c2c3c(c(=O)oc2c1)CCCC3,16,66*,-32,-34,-7,2,EP2 confirm=+
Clc1cccc(C2NCc3ccccc3-n3cccc32)c1 (centres undefined),11,69*,-16,-3,-7,4,
COc1ccc(C(=O)O[C@@H]2CC[C@@]3(C)[C@@H]4CC[C@@H]5[C@@]6(O)C[C@@H](O)[C@@]7(O)[C@@H](CN8C[C@H](C)CC[C@H]8[C@]7(C)O)[C@]6(O)C[C@@]53O[C@@]42O)cc1OC,nt,4,nt,nt,nt,45*,
CCc1ccccc1NC(=O)CNC1CCCCC1,25,8,-15,-20,25*,3,GPR7 antag conf=0;MCHR1 antag=7
CC(N)Cc1ccc(O)cc1 (centres undefined),nt,-4,nt,nt,nt,13,
CCC(=NCCOc1ccc(Cl)cc1)c1c(O)n(C)c(=O)n(C)c1=O,19,-27,54*,50*,-2,nt,
CC(NCc1ccc(Cl)c(Cl)c1)C(O)c1ccccc1 (centres undefined),7,-10,-5,-18,-1,5,
O=C(O)CC[n+]1ccc(-c2cc[n+](CCC(=O)O)cc2)cc1,nt,-15,nt,nt,nt,4,
SMILES,OX1R antag-1,EP2 mod,OX1R antag-2,CHO parental Ca,GPR7 antagonist,PGE2 EP2 inh,others
COc1ccc(C2C(C(=O)N3CCC4(CC3)OCCO4)CC(=O)N2c2ccc(OC)cc2)cc1 (centres undefined),17,12,-23,-15,-10,7,
CNC(C)Cc1ccccc1Sc1ccc(O)cc1 (centres undefined),6,2,0,-6,30*,16,GPR7 antag conf=30*;MCHR1 antag=30*
O=C1OC(c2ccc(Cl)cc2)=N/C1=C\N1CC2CC(C1)c1cccc(=O)n1C2 (centres undefined),12,-18,-48,-13,-2,6,
CN(CC(=O)Nc1ccccc1-c1ccccc1)C1CCCCC1,15,74*,-38,-19,-24,8,EP2 confirm=i
CC(C)OP(=O)(OC(C)C)C(O)c1ccc(Br)cc1 (centres undefined),0,16,14,9,-8,1,
O=C(Nc1ccc(Cl)cc1)Nc1nccs1,44,-46,-7,-7,30*,6,GPR7 antag conf=28*;MCHR1 antag=42*
COC(=O)C1=C(c2c(C)noc2C)C[C@@H]2CC[C@H]1N2C(=O)NC1Cc2ccccc2C1,6,nt,-21,-11,nt,nt,
COc1cc(C)c(CNCCc2c[nH]c3ccccc23)cc1C,-10,nt,-14,-10,38*,nt,GPR7 antag conf=22;MCHR1 antag=55*
CC(C)C1(C)N=C(c2ncccc2C(=O)O)NC1=O (centres undefined),20,72*,-11,13,16,8,EP2 confirm=i
CCOC(=O)c1[nH]c2ccc(OC)cc2c1C(SCC(=O)O)c1ccc(C(F)(F)F)cc1 (centres undefined),34,nt,17,9,-18,nt,
COC1=C(C)C(=O)c2c(c(COC(N)=O)c3n2C[C@@H]2[C@H]3N2C)C1=O (some centres undefined),nt,-3,nt,nt,nt,13,
CC(=Nc1ccc2c(c1)CCC2)c1c(O)n(-c2ccccc2)c(=O)[nH]c1=O,14,12,-31,-22,5,9,
CC(=NCc1cccnc1)c1c(O)n(-c2ccc(Cl)cc2)c(=O)[nH]c1=O,10,22,-20,-14,6,8,
C[C@]12CCC3C(CC[C@H]4C[C@@H](O)CC[C@]34C)C1CC[C@@]2(O)C(F)(F)F (some centres undefined),10,nt,2,3,nt,nt,
Cc1ccc(S(=O)(=O)N2CCCC2c2cccnc2)cc1 (centres undefined),4,8,-13,-6,-5,3,
C=Cn1cc(CN(CCc2ccccc2)Cc2cccs2)c(C)n1,nt,69*,nt,nt,nt,2,
CCC(=O)O[C@H]1CCC2C3CCC4=CC(=O)CC[C@]4(C)C3CC[C@@]21C (some centres undefined),nt,77*,nt,nt,nt,10,EP2 confirm=+
CCN1/C(=C\C=C\C2=[N+](CC)c3ccccc3C2(C)C)C(C)(C)c2ccccc21,22,-17,108*,100*,98*,nt,GPR7 antag conf=103*;MCHR1 antag=106*
C=C(C)COc1ccccc1CN1C2CCC1CC(O)(c1nccn1C)C2 (centres undefined),nt,-34,nt,nt,nt,5,
